{"data": "Results pooled from the literature", "Dipeptidyl peptidase 2": "Dipeptidyl peptidase 2 (Homo sapiens, UniProt Q9UHL4)", "PTGS2": "Prostaglandin G/H synthase 2 (PTGS2, Homo sapiens, UniProt P35354)", "CASP7": "Caspase-7 (CASP7, Homo sapiens, UniProt P55210)", "note": "Compare with care: the assays were run in different laboratories."}
{"SMILES": "CCN(CC)CCCC[C@H](NC(=O)[C@H](CC(C)C)NC(=O)[C@H](C)NC(=O)[C@H](Cc1ccccc1)NC(=O)c1ccc(C(C)(C)C)cc1)C(=O)N[C@@H](CO)C(=O)OC", "target": "5-hydroxytryptamine receptor 1B (Htr1b, Rattus norvegicus, UniProt P28564)", "effect on": "ligand displacement", "method": "radioligand", "concentration": "10 µM", "inhibition": "-11%"}
{"SMILES": "CN(C)C(=O)COC(=O)Cc1ccc(OC(=O)c2ccc(NC(=N)N)cc2)cc1", "target": "Ubiquitin carboxyl-terminal hydrolase isozyme L3 (UCHL3, Homo sapiens, UniProt P15374)", "effect on": "enzyme activity", "mode": "inhibitor", "concentration": "10 µM", "inhibition": "3%"}
{"SMILES": "CC(C)C[C@H](NC(=O)[C@H](Cc1ccccc1)NC(=O)c1cnccn1)B(O)O", "target": "Serine protease HTRA2, mitochondrial (HTRA2, Homo sapiens, UniProt O43464)", "effect on": "enzyme activity", "mode": "inhibitor", "concentration": "33 µM", "inhibition": "< 5%"}
{"SMILES": "N#Cc1ccc(NCCNCC(=O)N2N=CCC2C#N)nc1 (stereo not drawn)", "target": "Dipeptidyl peptidase 2", "effect on": "enzyme activity", "mode": "inhibitor", "concentration": "1 µM", "inhibition": "8%"}
{"SMILES": "Cc1ccc(-c2nc3ccccc3s2)c(-c2cccc(O)c2)c1", "target": "PTGS2", "effect on": "enzyme activity", "mode": "inhibitor", "method": "absorbance", "concentration": "10 µM", "inhibition": "29%"}
{"SMILES": "O=C(Nc1cccnn1)N1CCN([C@@H]2CCOc3cc(C(F)(F)F)ccc32)CC1", "target": "Glucagon receptor (GCGR, Homo sapiens, UniProt P47871)", "effect on": "cell-free assay", "concentration": "20 µM", "inhibition": "-1%"}
{"SMILES": "N=C(N)c1ccc2cc(OC(=O)c3ccc(N=C(N)N)cc3)ccc2c1", "target": "CASP7", "effect on": "enzyme activity", "mode": "inhibitor", "concentration": "10 µM", "inhibition": "1%"}
{"SMILES": "C1=Cc2ccccc2Nc2ccccc21", "target": "Dihydrofolate reductase (folA, Escherichia coli, UniProt P0ABQ4)", "effect on": "enzyme activity", "mode": "inhibitor", "concentration": "1 mM", "inhibition": "~87%"}
{"SMILES": "OC(c1ccc(F)cc1)C(F)(F)CCN1CCC(O)(c2ccc(Cl)cc2)CC1 (racemic)", "target": "Sigma non-opioid intracellular receptor 1 (SIGMAR1, Cavia porcellus, UniProt Q60492)", "effect on": "ligand displacement", "method": "radioligand", "concentration": "10 µM", "inhibition": "> 50%"}
{"SMILES": "C#Cc1n[nH]c2c(-c3cn(C(C)c4ccccn4)c(=O)[nH]c3=O)cc(F)cc12 (stereo not drawn)", "target": "Platelet-derived growth factor receptor beta (PDGFRB, Homo sapiens, UniProt P09619)", "effect on": "enzyme activity", "mode": "inhibitor", "concentration": "1 µM", "inhibition": "6.6%"}
{"SMILES": "Cc1ccc(-c2nc3ccccc3s2)c(-c2ccc(S(N)(=O)=O)cc2)c1", "target": "PTGS2", "effect on": "enzyme activity", "mode": "inhibitor", "method": "absorbance", "concentration": "10 µM", "inhibition": "87.3%"}
{"SMILES": "CCOC(=O)c1ccc(OC(=O)CCCCCNC(=N)N)cc1", "target": "Dipeptidyl peptidase 2", "effect on": "enzyme activity", "mode": "inhibitor", "concentration": "10 µM", "inhibition": "83%"}
{"SMILES": "Cn1cc(-c2cccc(N3CCc4c(sc5c4CC(C)(C)C5)C3=O)c2CO)cc(Nc2ccncn2)c1=O", "target": "Protein kinase C zeta type (PRKCZ, Homo sapiens, UniProt Q05513)", "effect on": "enzyme activity", "mode": "inhibitor", "concentration": "1 µM", "inhibition": "10%"}
{"SMILES": "Nc1ccc(-c2nc3ccccc3s2)c(-c2ccc(O)cc2)c1", "target": "PTGS2", "effect on": "enzyme activity", "mode": "inhibitor", "method": "absorbance", "concentration": "10 µM", "inhibition": "15.3%"}
{"SMILES": "CC(=O)N[C@@H](CC(=O)O)C(=O)N[C@@H](CC(N)=O)C(=O)N[C@@H](CC(C)C)C(=O)N[C@H](C=O)CC(=O)O", "target": "CASP7", "effect on": "enzyme activity", "mode": "inhibitor", "concentration": "5 nM", "inhibition": "8%"}
{"SMILES": "CN(C)Cc1ccc(-c2nc3ccccc3s2)c(-c2ccc(O)cc2)c1", "target": "PTGS2", "effect on": "enzyme activity", "mode": "inhibitor", "method": "absorbance", "concentration": "10 µM", "inhibition": "0%"}
{"SMILES": "Cn1cc(-c2cc(F)cc(N3CCn4c(cc5c4CCCC5)C3=O)c2CO)cc(Nc2ccc(N3CCN(C4COC4)CC3)cn2)c1=O", "target": "Dual specificity tyrosine-phosphorylation-regulated kinase 3 (DYRK3, Homo sapiens, UniProt O43781)", "effect on": "enzyme activity", "mode": "inhibitor", "concentration": "0.1 µM", "inhibition": "5%"}
{"SMILES": "Nc1ccc(-c2nc3ccccc3s2)c(-c2cccc(O)c2)c1", "target": "PTGS2", "effect on": "enzyme activity", "mode": "inhibitor", "method": "absorbance", "concentration": "10 µM", "inhibition": "33.3%"}
{"SMILES": "CC(C)N1CCC[C@H]1CNC(=O)c1cn(C2CCCC2)c(=O)c2c1c1ccccc1n2C", "target": "Neuropeptide Y receptor type 2 (NPY2R, Homo sapiens, UniProt P49146)", "effect on": "ligand displacement", "method": "radioligand", "concentration": "10 µM", "inhibition": "3%"}
{"SMILES": "CS(=O)(=O)c1ccc(-c2ncccc2-c2nc3ccccc3s2)cc1", "target": "PTGS2", "effect on": "enzyme activity", "mode": "inhibitor", "method": "absorbance", "concentration": "10 µM", "inhibition": "84.7%"}
{"SMILES": "COCc1c(-c2cc3cc(C)cc(OC)c3s2)c2c(N)ncnn2c1CN1CCNC(=O)C1", "target": "Alpha-2B adrenergic receptor (ADRA2B, Homo sapiens, UniProt P18089)", "effect on": "ligand displacement", "method": "radioligand", "concentration": "10 µM", "inhibition": "34%"}
